Published values of several laboratories.
Protocols differ between the studies behind these lines.
Read-out: cell growth or viability

| Compound | cell line | technique | tested at | time | endpoint | result |
| --- | --- | --- | --- | --- | --- | --- |
| CC(=O)N[C@H]1[C@@H](O[C@@H]2O[C@H](C[C@@H](O)[C@H]3O[C@@H](n4ccc(=O)[nH]c4=O)[C@H](O)[C@@H]3O)[C@H](O)[C@H](O)[C@H]2NC(=O)/C=C/CCCCCCCCCC(C)C)O[C@H](CO)[C@@H](O)[C@@H]1O | SK-BR-3 | WST-1 |  |  | IC50 | 110 nM |
| N.N.[Cl][Pt][Cl] | Vero | MTT |  | 48 h | IC50 | 63100 nM |
| COc1cc(C(=O)c2nc(-c3cccc4[nH]ccc34)c(Br)[nH]2)cc(OC)c1OC | M14 | MTS |  | 72 h | IC50 | > 1000 nM |
| N.N.O=C([O-])C1(C(=O)[O-])CCC1.[Pt+2] | Vero | MTT |  | 48 h | IC50 | 506000 nM |
| COc1cc(C(=O)c2nc(-c3c[nH]c4cccc(C)c34)c[nH]2)cc(OC)c1OC | M14 | MTS |  | 72 h | IC50 | 167 nM |
| COc1c(C)c2c(c(O)c1C/C=C(\C)CCC(=O)O)C(=O)OC2 | MDA-MB-436 |  |  |  | IC50 | 1120 nM |
| Cc1sc2c(c1C)C(c1ccc(Cl)cc1)=N[C@@H](CC(N)=O)c1nnc(C)n1-2 | MP41 | ATP luminescence |  | 72 h | IC50 | 153 nM |
| O=C(NCc1ccccc1)c1cn(Cc2ccc(C(F)(F)F)cc2)c2ccc(Oc3ccccc3)cc2c1=O | HCC70 |  |  | 72 h | CC50 | 20500 nM |
| Cn1cc2cc(C(F)(F)c3nnc4ccc(-c5cnn(C6CC6)c5)nn34)c(F)cc2n1 | MKN-45 | CCK-8 |  | 72 h | IC50 | 12 nM |
| CC[C@@]1(O)C(=O)OCc2c1cc1n(c2=O)Cc2cc3ccccc3nc2-1 | MP41 | ATP luminescence |  | 72 h | IC50 | 117 nM |
| O=C(Nc1ccc(Cl)cc1)Nc1cccc(-c2cn(Cc3ccc(Br)cc3)nn2)c1 | NCI-H1299 | CCK-8 | 50 µM | 72 h | viability | 76.7% |
